Test results from ChEMBL document CHEMBL3102710, “Design, synthesis, and evaluation of fimbrolide-nitric oxide donor hybrids as antimicrobial agents” (J Med Chem, 2013).
Calls of active or inactive are those of the source. Unless noted, no cut-off for these calls is given here.

Key:
[1] = Induction of nitric oxide release in PBS buffer supplemented with L-cysteine, xanthine, xanthine oxidase assessed as nitrite release at 250 to 500 uM after 24 hrs by Griess assay; type: physicochemical
Procedure, shortened: (§1)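 Total NO release was quantified as nitrite with Griess reagent, which detects nitrite at ≥1 μM. Because of that limit, compounds were added at 250 μM and 500 μM.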

[2] = test system: Pseudomonas aeruginosa; experiment: Antibacterial activity against Pseudomonas aeruginosa PAO1 assessed as inhibition of biofilm formation at 150 uM after 6 hrs by crystal violet staining assay relative to control; type: functional; details: for inhibition at 150 µM: PAO1, 6 h
[3] = Inhibition of quorum sensing system in Pseudomonas aeruginosa PAO1 MH602 harboring lasB promoter fused with GFP-ASV assessed as reduction in GFP-ASV reporter protein expression at 266 uM measured every 30 mins relative to control
[4] = Inhibition of quorum sensing system in Pseudomonas aeruginosa PAO1 MH602 harboring lasB promoter fused with GFP-ASV assessed as reduction in GFP-ASV reporter protein expression measured every 30 mins
Procedure, shortened: (§2)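 P. aeruginosa PAO1 carrying a PlasB::gfp(ASV) fusion plasmid, which makes its own AHL signals, incubated with compounds at 88.8, 29.6, 9.9, 3.3 or 1.0 μM. GFP fluorescence (RFU) read every half hour. Percent QS inhibition is the percent RFU difference between sample and untreated control, taken at the time point when control fluorescence peaks.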

[5] = Inhibition of quorum sensing system in Pseudomonas aeruginosa PAO1 MH602 harboring lasB promoter fused with GFP-ASV assessed as reduction in GFP-ASV reporter protein expression at 88 uM measured every 30 mins relative to control; procedure, shortened: as §2
[6] = Inhibition of quorum sensing system in Pseudomonas aeruginosa PAO1 MH602 harboring lasB promoter fused with GFP-ASV assessed as reduction in GFP-ASV reporter protein expression at 3.2 uM measured every 30 mins relative to control; procedure, shortened: as §2
[7] = Inhibition of quorum sensing system in Pseudomonas aeruginosa PAO1 MH602 harboring lasB promoter fused with GFP-ASV assessed as reduction in GFP-ASV reporter protein expression at 9.8 uM measured every 30 mins relative to control; procedure, shortened: as §2
[8] = Inhibition of quorum sensing system in Pseudomonas aeruginosa PAO1 MH602 harboring lasB promoter fused with GFP-ASV assessed as reduction in GFP-ASV reporter protein expression at 29 uM measured every 30 mins relative to control; procedure, shortened: as §2
[9] = test system: Pseudomonas aeruginosa; experiment: Antibacterial activity against Pseudomonas aeruginosa PAO1 MH602 harboring lasB promoter fused with GFP-ASV assessed as growth inhibition at 88 uM measured every 30 mins by GFP-ASV reporter gene assay; type: organism-based; details: pseudomonas aeruginosa, in vivo, 0.5 h, 88 µM
Procedure, shortened: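 Cell growth of the PAO1 PlasB::gfp(ASV) reporter strain tracked as OD600 every half hour during compound incubation, alongside GFP readings. Growth is compared against the untreated control.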

[10] = test system: Pseudomonas aeruginosa; experiment: Induction of nitric oxide-dependent nirS gene expression in Pseudomonas aeruginosa at 500 uM incubated for 2 hrs under dark condition by GFP reporter gene assay relative to untreated control; type: functional
[11] = test system: Pseudomonas aeruginosa; experiment: Antibacterial activity against Pseudomonas aeruginosa assessed as growth inhibition at 500 uM after 2 hrs by GFP reporter gene assay; type: organism-based; details: in vivo
[12] = Induction of nitric oxide release in PBS buffer supplemented with L-cysteine, xanthine, xanthine oxidase assessed as nitrite release at 500 uM after 1 hr by Griess assay; type: physicochemical; procedure, shortened: as §1

Row | Structure (SMILES) | Activity [1] | inhibition [2] | inhibition [3] [%] | inhibition [4] | inhibition [5] | inhibition [6] | inhibition [7] | inhibition [8] | Activity [9] | Activity [10] | inhibition at 150 µM [2] [%] | Activity [11] | Activity [12] [µM] | fold change (FC) [10]
1 | CCCC(OC(=O)CO/N=[N+](\[O-])N1CCN(C(=O)OCC)CC1)C1=CC(=C(Br)Br)OC1=O (stereo not given) | Not Active | inactive | 65.9 | Dose-dependent effect | 41.5% | inactive | 4% | 22.8% | Non-toxic | – | – | – | – | –
2 | CCCCCCCCCCCC(O[N+](=O)[O-])C1=CC(=C(Br)Br)OC1=O (stereo not given) | – | – | 67.3 | Dose-dependent effect | 29% | inactive | inactive | inactive | Non-toxic | inactive | 73 | Non-toxic | 17.9 | –
3 | CCCCCCCCCCCC(OC(=O)CC(=O)N1CCN(/[N+]([O-])=N/OC)CC1)C1=CC(=C(Br)Br)OC1=O (stereo not given) | Not Active | inactive | 40.9 | Dose-dependent effect | inactive | inactive | inactive | inactive | Non-toxic | – | – | – | – | –
4 | CCCC(OC(=O)CO[N+](=O)[O-])C1=CC(=C(Br)Br)OC1=O (stereo not given) | – | – | 88 | Dose-dependent effect | 72.9% | inactive | 23.2% | 49.6% | Non-toxic | – | 61 | Non-toxic | 29 | 2.5
